Legend:
MDA-MB-231 = experiment: Cytotoxicity against human MDA-MB-231 cells assessed as cell viability after 72 hrs by Alamar Blue assay; type: functional, cell-based; conditions: MDA-MB-231, 72 h
In short: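 MDA-MB-231 cells in DMEM with 10% FBS, 2 mM L-glutamine, penicillin and streptomycin were seeded at 10 000 cells/well and grown 24 h. Medium was replaced with drug or vehicle (0.1% or 1.0% DMSO) for 72 h. Viability was read by Alamar Blue absorbance at 570 nm (600 nm reference) as % of vehicle control, from six replicates in at least six independent experiments.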

[1] = Cytotoxicity against HEK293 cells assessed as cell viability at 40 uM after 72 hrs by resazurin-based plate reader analysis; conditions: human, read-out: Activity
In short: (§1)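 HEK293 cells grown in DMEM with 10% FCS, seeded at 2000 cells/well and left overnight to adhere at 37 °C, 5% CO2. Compounds were tested at a final 40 μM in 0.4% DMSO. After 72 h exposure, 44 μM resazurin in serum-free DMEM was added for 4−6 h and fluorescence read at 530/595 nm. Growth was normalised to 5 μM puromycin and 0.4% DMSO controls, with IC50 from variable-slope nonlinear regression.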

Plasmodium falciparum [2] = experiment: Antiplasmodial activity against chloroquine-resistant Plasmodium falciparum Dd2 assessed as inhibition of parasite growth at 40 uM after 72 hrs by DAPI staining-based confocal microscopic analysis; type: functional; conditions: Dd2, 72 h
In short: (§2)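 Sorbitol-synchronized asexual P. falciparum in human O+ erythrocytes (RPMI, Hepes, hypoxanthine, 5% human serum, AlbuMAX II), ring stage at 2% parasitemia, 0.3% hematocrit. Three-step log dilutions from 40 μM top, 0.4% DMSO final. 72 h at 37 °C, 5% CO2. Saponin/Triton X/EDTA/DAPI stain overnight, confocal imaging counts parasites.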

Plasmodium falciparum [3] = experiment: Antiplasmodial activity against chloroquine-sensitive Plasmodium falciparum 3D7 assessed as inhibition of parasite growth after 72 hrs by DAPI staining-based confocal microscopic analysis; type: functional, organism-based; conditions: 3D7, 72 h; in short: as §2
Plasmodium falciparum [4] = experiment: Antiplasmodial activity against chloroquine-resistant Plasmodium falciparum Dd2 assessed as inhibition of parasite growth after 72 hrs by DAPI staining-based confocal microscopic analysis; type: functional, organism-based; conditions: Dd2, 72 h; in short: as §2
[5] = Cytotoxicity against HEK293 cells assessed as cell viability at 20 uM after 72 hrs by resazurin-based plate reader analysis; conditions: human, read-out: Activity
Plasmodium falciparum [6] = experiment: Antiplasmodial activity against chloroquine-sensitive Plasmodium falciparum 3D7 assessed as inhibition of parasite growth at 100 uM after 72 hrs by DAPI staining-based confocal microscopic analysis; type: functional; conditions: 3D7, 72 h
Plasmodium falciparum [7] = experiment: Antiplasmodial activity against chloroquine-resistant Plasmodium falciparum Dd2 assessed as inhibition of parasite growth at 100 uM after 72 hrs by DAPI staining-based confocal microscopic analysis; type: functional; conditions: Dd2, 72 h
HEK293 = experiment: Cytotoxicity against HEK293 cells assessed as cell viability after 72 hrs by resazurin-based plate reader analysis; conditions: Homo sapiens, HEK293, 72 h; in short: as §1

Compound | IC50 (MDA-MB-231) [µM] | IC50 (Plasmodium falciparum [3]) [µM] | IC50 (Plasmodium falciparum [4]) [µM] | other results
CC(C)=CCC/C(C)=C/COc1ccc(/C=C/CO)cc1 | 207 | – | – | –
CC1(C)C=Cc2c(ccc3c2O[C@@H]2COc4cc5c(cc4[C@]2(O)C3=O)OCO5)O1 | 61.7 | – | – | –
CCc1nc(N)nc(N)c1-c1ccc(Cl)cc1 [PYRIMETHAMINE] | – | – | – | viability at 72 h, 40 µM [1]: 75%; inhibition at 40 µM (Plasmodium falciparum [2]): 62%
COc1ccc2nc3cc(Cl)ccc3c(Nc3cc(CN4CCCC4)c(O)c(CN4CCCC4)c3)c2n1 [PYRONARIDINE] | – | 0.0036 | 0.00751 | –
C[C@H]1[C@H](OC(=O)CCC(=O)O)O[C@@H]2O[C@@]3(C)CC[C@H]4[C@H](C)CC[C@@H]1[C@@]24OO3 [ARTESUNATE] | – | 0.0005 | 0.000443 | viability at 72 h, 20 µM [5]: 73%
COc1cc2c(cc1OC)[C@]1(O)C(=O)c3ccc4c(c3O[C@@H]1CO2)C=CC(C)(C)O4 [TEPHROSIN] | – | 13.3 | 12.1 | –
O[C@@H]1c2ccc3c(c2O[C@@H]2COc4cc5c(cc4[C@@]12O)OCO5)OCO3 | > 279 | – | – | –
C[C@H]1[C@@H](O)O[C@@H]2O[C@@]3(C)CC[C@H]4[C@H](C)CC[C@@H]1[C@@]24OO3 [ARTENIMOL] | – | 0.0001 | 0.000146 | viability at 72 h, 40 µM [1]: 54%; viability at 72 h, 20 µM [5]: 50%
COc1ccc2c(c1CC=C(C)C)O[C@@H]1COc3cc4c(cc3[C@@]1(O)C2=O)OCO4 | 25.7 | – | – | –
CC(C)=CCC/C(C)=C/COc1ccc(/C=C/C(=O)c2ccc(O)cc2O)cc1 | – | 3.67 | 6.97 | –
COc1cc2c(cc1-c1coc3c4c(ccc3c1=O)OC(C)(C)C=C4)OCO2 | – | – | – | inhibition at 100 µM (Plasmodium falciparum [6]): 94%; inhibition at 100 µM (Plasmodium falciparum [7]): 81%
CC1(C)C=Cc2c(ccc3c2O[C@@H]2COc4cc5c(cc4[C@@]2(O)C3=O)OCO5)O1 | 101 | – | – | inhibition at 100 µM (Plasmodium falciparum [6]): 28%; inhibition at 100 µM (Plasmodium falciparum [7]): 29%
CC(C)=CCC/C(C)=C/COc1ccc(C(=O)/C=C/c2ccc(O)cc2)c(O)c1 | 126 | – | – | –
CCN(CC)CCCC(C)Nc1ccnc2cc(Cl)ccc12 (configuration not stated) [CHLOROQUINE] | – | – | – | viability at 72 h, 40 µM [1]: 51%
COc1ccc(C[C@H](N)C(=O)N[C@H]2[C@@H](O)[C@H](n3cnc4c(N(C)C)ncnc43)O[C@@H]2CO)cc1 [PUROMYCIN] | – | 0.0227 | 0.0452 | IC50 (HEK293): 0.361 µM
O=C1c2ccc3c(c2O[C@@H]2COc4cc5c(cc4[C@@]12O)OCO5)OCO3 | 87.3 | – | – | inhibition at 100 µM (Plasmodium falciparum [6]): 99%; inhibition at 100 µM (Plasmodium falciparum [7]): 90%

— ChEMBL document CHEMBL3758154, “Rotenoids, Flavonoids, and Chalcones from the Root Bark of Millettia usaramensis” (J Nat Prod, 2015)
